Experimental data as given in ChEMBL document CHEMBL5550111, “Design, synthesis and biological evaluation of aryloxy thiophosphoramidate triesters of anticancer nucleoside analogues” (Bioorg Med Chem, 2024).

Experiments:
HepG2 [1] = assay: Cytotoxicity against human HepG2 cells assessed as inhibition of cell viability incubated for 72 hrs by MTS assay; assay type: functional, cell-based; details: HepG2, 72 h
Procedure, shortened: (§1)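 Cells seeded at 0.5 to 100 × 10^3 per well the day before treatment, then exposed for 72 h to 9 serial concentrations (3.16-fold dilutions, top 198 μM), in duplicate. MTS added for a final 4 h at 37 °C and absorbance read. IC50 is the concentration giving 50% loss of viability. MI% is the maximum inhibition over the tested range.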

HT-29 [2] = assay: Cytotoxicity against human HT-29 cells assessed as maximum inhibition of cell viability upto 198 uM incubated for 72 hrs by MTS assay relative to control; assay type: functional; details: up to 198 µM
Procedure, shortened: (§2)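 Cells seeded at 0.5 to 100 × 10^3 per well the day before drug addition, then exposed to compound for 72 h. MTS added afterwards, with a further 4 h at 37 °C, and absorbance read. Tested in duplicate at 9 serial 3.16-fold dilutions, top concentration 198 μM. MI% is the maximum inhibition of viability across the tested range.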

SK-MES-1 [3] = assay: Cytotoxicity against human SK-MES-1 cells assessed as inhibition of cell viability incubated for 72 hrs by MTS assay; assay type: functional, cell-based; details: SK-MES-1, 72 h; procedure, shortened: as §1
RPMI-8226 [4] = assay: Cytotoxicity against human RPMI-8226 cells assessed as maximum inhibition of cell viability upto 198 uM incubated for 72 hrs by MTS assay relative to control; assay type: functional; details: up to 198 µM; procedure, shortened: as §2
OVCAR-3 [5] = assay: Cytotoxicity against human OVCAR-3 cells assessed as maximum inhibition of cell viability upto 198 uM incubated for 72 hrs by MTS assay relative to control; assay type: functional; details: up to 198 µM; procedure, shortened: as §2
RPMI-8226 [6] = assay: Cytotoxicity against human RPMI-8226 cells assessed as inhibition of cell viability incubated for 72 hrs by MTS assay; assay type: functional, cell-based; details: RPMI-8226, 72 h; procedure, shortened: as §1
HT-29 [7] = assay: Cytotoxicity against human HT-29 cells assessed as inhibition of cell viability incubated for 72 hrs by MTS assay; assay type: functional, cell-based; details: HT-29, 72 h; procedure, shortened: as §1
HepG2 [8] = assay: Cytotoxicity against human HepG2 cells assessed as maximum inhibition of cell viability upto 198 uM incubated for 72 hrs by MTS assay relative to control; assay type: functional; details: up to 198 µM; procedure, shortened: as §2
MIA PaCa-2 [9] = assay: Cytotoxicity against human MIA PaCa-2 cells assessed as inhibition of cell viability incubated for 72 hrs by MTS assay; assay type: functional, cell-based; details: MIA PaCa-2, 72 h; procedure, shortened: as §1
RT112/84 [10] = assay: Cytotoxicity against human RT112/84 cells assessed as maximum inhibition of cell viability upto 198 uM incubated for 72 hrs by MTS assay relative to control; assay type: functional; details: up to 198 µM; procedure, shortened: as §2
COLO 205 = assay: Cytotoxicity against human COLO 205 cells assessed as inhibition of cell viability incubated for 72 hrs by MTS assay; assay type: functional, cell-based; details: COLO 205, 72 h; procedure, shortened: as §1
OVCAR-3 [11] = assay: Cytotoxicity against human OVCAR-3 cells assessed as inhibition of cell viability incubated for 72 hrs by MTS assay; assay type: functional, cell-based; details: OVCAR-3, 72 h; procedure, shortened: as §1
SK-MES-1 [12] = assay: Cytotoxicity against human SK-MES-1 cells assessed as maximum inhibition of cell viability upto 198 uM incubated for 72 hrs by MTS assay relative to control; assay type: functional; details: up to 198 µM; procedure, shortened: as §2
RT112/84 [13] = assay: Cytotoxicity against human RT112/84 cells assessed as inhibition of cell viability incubated for 72 hrs by MTS assay; assay type: functional, cell-based; details: RT112/84, 72 h; procedure, shortened: as §1
MIA PaCa-2 [14] = assay: Cytotoxicity against human MIA PaCa-2 cells assessed as maximum inhibition of cell viability upto 198 uM incubated for 72 hrs by MTS assay relative to control; assay type: functional; details: up to 198 µM; procedure, shortened: as §2
NCI-H1975 = assay: Cytotoxicity against human NCI-H1975 cells assessed as maximum inhibition of cell viability upto 198 uM incubated for 72 hrs by MTS assay relative to control; assay type: functional; details: up to 198 µM; procedure, shortened: as §2

C[C@H](NP(=O)(OC[C@H]1O[C@@H](n2cc(F)c(=O)[nH]c2=O)C[C@@H]1O)Oc1cccc2ccccc12)C(=O)OCc1ccccc1 (stereo partly specified) [FOSIFLOXURIDINE NAFALBENAMIDE]
IC50 (HepG2 [1]): 24500 nM | Imax (HT-29 [2]): 81% | IC50 (SK-MES-1 [3]): 320 nM | Imax (RPMI-8226 [4]): 93% | Imax (OVCAR-3 [5]): 92% | IC50 (RPMI-8226 [6]): 5900 nM | IC50 (HT-29 [7]): 520 nM | Imax (HepG2 [8]): 62% | IC50 (MIA PaCa-2 [9]): 1470 nM | Imax (RT112/84 [10]): 77% | IC50 (COLO 205): 140 nM | IC50 (OVCAR-3 [11]): 6910 nM | Imax (SK-MES-1 [12]): 77% | IC50 (RT112/84 [13]): 320 nM | Imax (MIA PaCa-2 [14]): 96% | Imax (NCI-H1975): 72%
